Measured values taken from ChEMBL document CHEMBL2086291, “Antitumor agent calixarene 0118 targets human galectin-1 as an allosteric inhibitor of carbohydrate binding” (J Med Chem, 2012).
The source made the active and inactive calls. No cut-off for these calls is given here.

Tests used:
[1] = test system: DU-145; assay: Cytotoxicity against human DU145 cells assessed as cell viability by MTT assay; assay type: functional, cell-based
In short: (§1)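 Cells grown as monolayers in RPMI with 10% FCS and 2 mM glutamine at 37 °C, 5% CO2, seeded at 2 × 10^3 cells/well. Then 72 h drug exposure and 48 h wash-out, followed by 0.4 mg/mL MTT for 4 h at 37 °C. Formazan dissolved in DMSO, absorbance read at 560 nm, and IC50 determined per cell line.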

[2] = molecular target: T1, Galectin-1 (Homo sapiens, UniProt P09382); assay: Inhibition of FITC-conjugated human Galectin-1binding to CD4+ cell surface glycans of gal1 -/- mouse at 100 uM after 30 mins by flow cytometry
In short: (§2)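 Splenocytes from gal-1−/− mice, with RBCs lysed in ACK for 5 min on ice. Cells stained with lineage antibodies for 40 min on ice, then given FITC-gal-1 (0.1 or 0.2 μM; FITC:protein labeling ratio 10:1) with or without compound for 30 min on ice. Binding read by multiparameter flow cytometry gated on CD4+, CD8+ and CD31+ cells.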

[3] = test system: SK-HEP1; assay: Cytotoxicity against human SKHEP1 cells assessed as cell viability by MTT assay; assay type: functional, cell-based; in short: as §1
[4] = test system: COLO 205; assay: Cytotoxicity against human COLO205-S cells assessed as cell viability by MTT assay; assay type: functional, cell-based; in short: as §1
[5] = test system: COLO 205; assay: Cytotoxicity against human COLO205-R cells assessed as cell viability by MTT assay; assay type: functional, cell-based; in short: as §1
[6] = test system: HEp-2; assay: Cytotoxicity against human Hep2 cells assessed as cell viability by MTT assay; assay type: functional, cell-based; in short: as §1
[7] = molecular target: T1, Galectin-1; assay: Inhibition of FITC-conjugated human Galectin-1binding to CD31+ endothelial cell surface glycans of gal1 -/- mouse at 100 uM after 30 mins by flow cytometry; in short: as §2
[8] = molecular target: T1, Galectin-1; assay: Inhibition of FITC-conjugated human Galectin-1binding to CD31+ endothelial cell surface glycans of gal1 -/- mouse at 20 uM after 30 mins by flow cytometry; in short: as §2
[9] = test system: HT-29; assay: Cytotoxicity against human HT-29 cells assessed as cell viability by MTT assay; assay type: functional, cell-based; in short: as §1
[10] = molecular target: T1, Galectin-1; assay: Binding affinity to human [15N]-labelled Galectin-1 at 60 uM by heteronuclear NMR spectroscopy analysis
In short: (§3)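 Uniformly 15N-labeled recombinant human gal-1 was expressed in E. coli BL21(DE3) and dissolved at 1 mg/mL in 20 mM potassium phosphate, pH 7.0, 50 μM EDTA, 95% H2O/5% D2O. Compound was titrated and followed by 1H-15N HSQC, reading resonance broadening and intensity changes. Averaged intensity change was plotted against free ligand, with bound ligand estimated from total gal-1 monomer (60 μM).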

[11] = test system: SQ20B; assay: Cytotoxicity against human SQ20B cells assessed as cell viability by MTT assay; assay type: functional, cell-based; in short: as §1
[12] = molecular target: T1, Galectin-1; assay: Inhibition of FITC-conjugated human Galectin-1binding to CD31+ endothelial cell surface glycans of gal1 -/- mouse after 30 mins by flow cytometry; in short: as §2
[13] = molecular target: T1, Galectin-1; assay: Binding affinity to human [15N]-labelled Galectin-1 by heteronuclear NMR spectroscopy analysis; in short: as §3
[14] = molecular target: T1, Galectin-1; assay: Inhibition of lactose binding to human [15N]-labelled Galectin-1 at molar ratio of 1:5 Gal1:compound by heteronuclear NMR spectroscopy analysis
[15] = molecular target: T1, Galectin-1; assay: Inhibition of FITC-conjugated human Galectin-1binding to CD4+ cell surface glycans of gal1 -/- mouse after 30 mins by flow cytometry; in short: as §2
[16] = molecular target: T1, Galectin-1; assay: Inhibition of FITC-conjugated human Galectin-1binding to CD8+ cell surface glycans of gal1 -/- mouse after 30 mins by flow cytometry; in short: as §2
[17] = molecular target: T1, Galectin-1; assay: Inhibition of FITC-conjugated human Galectin-1binding to CD8+ cell surface glycans of gal1 -/- mouse at 20 uM after 30 mins by flow cytometry; in short: as §2
[18] = molecular target: T1, Galectin-1; assay: Inhibition of FITC-conjugated human Galectin-1binding to CD4+ cell surface glycans of gal1 -/- mouse at 20 uM after 30 mins by flow cytometry; in short: as §2
[19] = molecular target: T1, Galectin-1; assay: Inhibition of FITC-conjugated human Galectin-1binding to CD8+ cell surface glycans of gal1 -/- mouse at 100 uM after 30 mins by flow cytometry; in short: as §2
[20] = molecular target: T1, Galectin-1; assay: Binding affinity to Galectin-1 in human Jurkat E6-1 cells surface glycans assessed as attenuation of agglutination at 20 uM by morphometric analysis; assay type: cell-based
In short: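 Jurkat E6.1 cells (2 × 10^6 per 200 μL RPMI 1640) agglutinated with 1 μM gal-1 and incubated at 22 °C in medium alone or with 20 μM compound. Agglutination imaged by inverted phase microscopy, then digitally quantified by pixel-based morphometric analysis.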

T1 sequence (P09382 whole entry): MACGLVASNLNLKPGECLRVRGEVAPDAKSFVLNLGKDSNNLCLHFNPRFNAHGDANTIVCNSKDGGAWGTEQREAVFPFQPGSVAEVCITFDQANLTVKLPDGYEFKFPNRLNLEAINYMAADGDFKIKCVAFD

inhibition [2]: 100%
inhibition [7]: 70%
inhibition [8]: 50%
Activity [10]: 50%
inhibition [12]: Dose-dependent effect
Kd [13]: 30 µM
inhibition [14]: Active
inhibition [15]: Dose-dependent effect
inhibition [16]: Dose-dependent effect
inhibition [17]: 80%
inhibition [18]: 80%
inhibition [19]: 100%
Activity [20]: 80%
Structure (SMILES): CN(C)CCNC(=O)COc1c2cccc1Cc1cccc(c1OCC(=O)NCCN(C)C)Cc1cccc(c1OCC(=O)NCCN(C)C)Cc1cccc(c1OCC(=O)NCCN(C)C)C2 [OTX-008]
Activity [1]: Dose-dependent effect
Activity [3]: Dose-dependent effect
Activity [4]: Dose-dependent effect
Activity [5]: Dose-dependent effect
Activity [6]: Dose-dependent effect
Activity [9]: Dose-dependent effect
Activity [11]: Dose-dependent effect
